According to ChEMBL document CHEMBL1828596, “Synthesis of methoxy- and bromo-substituted indirubins and their activities on apoptosis induction in human neuroblastoma cells” (Bioorg Med Chem Lett, 2011):
The source made the active and inactive calls. The rule behind the calls is not given here.

Experiments:
NB39 [1] = test: Cytotoxicity against human NB39 cells assessed as cell viability up to 40 uM after 48 hrs by MTT assay; type: functional, cell-based
Procedure, shortened: (§1)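 MTT viability assay in neuroblastoma lines (IMR-32, SK-N-SH, NB-39) and normal cells (NHDF, HUVEC). Cells were exposed to the indicated concentrations of compound or DMSO vehicle for 48 h. Survival is expressed relative to the vehicle control as mean ± SEM, n = 3.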

HUVEC [2] = test: (§2) Cytotoxicity against human HUVEC cells assessed as cell viability up to 40 uM after 48 hrs by MTT assay; type: cell-based; settings: huvec, 48 h; procedure, shortened: as §1
IMR-32 [3] = test: Cytotoxicity against human IMR32 cells assessed as cell viability up to 40 uM after 48 hrs by MTT assay; type: functional, cell-based; procedure, shortened: as §1
NHDF [4] = test: (§3) Cytotoxicity against human NHDF cells assessed as cell viability up to 40 uM after 48 hrs by MTT assay; type: cell-based; settings: nhdf, 48 h; procedure, shortened: as §1
SK-N-SH [5] = test: Cytotoxicity against human SK-N-SH cells assessed as cell viability up to 40 uM after 48 hrs by MTT assay; type: functional, cell-based; procedure, shortened: as §1
IMR-32 [6] = test: Cytotoxicity against human IMR32 cells assessed as cell viability after 48 hrs by MTT assay; type: functional, cell-based; procedure, shortened: as §1
SK-N-SH [7] = test: Cytotoxicity against human SK-N-SH cells assessed as cell viability after 48 hrs by MTT assay; type: functional, cell-based; procedure, shortened: as §1
HUVEC [8] = test: Cytotoxicity against human HUVEC cells assessed as cell viability after 48 hrs by MTT assay; type: cell-based; procedure, shortened: as §1
NB39 [9] = test: Cytotoxicity against human NB39 cells assessed as cell viability after 48 hrs by MTT assay; type: functional, cell-based; procedure, shortened: as §1
NHDF [10] = test: Cytotoxicity against human NHDF cells assessed as cell viability after 48 hrs by MTT assay; type: cell-based; procedure, shortened: as §1
[11] = as §2; type: cell-based; settings: HUVEC cells, read-out: Activity; procedure, shortened: as §1
[12] = as §3; type: cell-based; settings: NHDF cells, read-out: Activity; procedure, shortened: as §1
IMR-32 [13] = test: Induction of apoptosis human IMR32 cells assessed as increase in early apoptotic cells at 100 uM after 48 hrs using annexin V-propidium iodide staining by flow cytometry; type: functional, cell-based
Procedure, shortened: (§4)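 IMR-32 cells were treated with compound at 100 μM or DMSO vehicle for 48 h; untreated cells served as the normal group. Cells were double-stained with Annexin V-Alexa Fluor 488 and propidium iodide and analysed by flow cytometry. Early apoptosis was read as Annexin+/PI− and late apoptosis as Annexin+/PI+. Groups were compared with one-way ANOVA and Bonferroni post hoc test versus vehicle.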

[14] = Cytotoxicity against human NHDF cells assessed as cell survival at 100 uM; type: cell-based; settings: read-out: Activity; procedure, shortened: as §1
SK-N-SH [15] = test: Cytotoxicity against human SK-N-SH cells assessed as cell survival at 100 uM; type: functional; settings: read-out: Activity; procedure, shortened: as §1
[16] = Cytotoxicity against human NB39 cells assessed as cell survival at 100 uM; type: functional; settings: read-out: Activity; procedure, shortened: as §1
IMR-32 [17] = test: Induction of apoptosis in human IMR32 cells assessed as chromatin condensation at 1 x 10^-6 to 1 x 10^-4 M after 24 hrs using Hoechst 33342 staining by fluorescent microscopic analysis; type: functional, cell-based
Procedure, shortened: (§5)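 IMR-32 cells were exposed to compound (1 × 10⁻⁶–1 × 10⁻⁴ M) or cisplatin (1 × 10⁻⁴ M) for 24 h, then stained with Hoechst 33342. Phase-contrast and fluorescence microscopy were used to assess nuclear morphology (shrinkage, chromatin condensation, fragmented nuclei).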

IMR-32 [18] = test: Induction of apoptosis in human IMR32 cells assessed as cellular shrinkage at 1 x 10^-6 to 1 x 10^-4 M after 24 hrs using Hoechst 33342 staining by fluorescent microscopic analysis; type: functional, cell-based; procedure, shortened: as §5
IMR-32 [19] = test: Induction of apoptosis human IMR32 cells assessed as increase in late apoptotic cells at 100 uM after 48 hrs using annexin V-propidium iodide staining by flow cytometry; type: functional, cell-based; procedure, shortened: as §4
IMR-32 [20] = test: Cytotoxicity against human IMR32 cells assessed as cell survival at 100 uM; type: functional; settings: read-out: Activity; procedure, shortened: as §1
[21] = Cytotoxicity against human HUVEC cells assessed as cell survival at 100 uM; type: cell-based; settings: read-out: Activity; procedure, shortened: as §1
IMR-32 [22] = test: Induction of apoptosis in human IMR32 cells assessed as appearance of fragmented nuclei at 1 x 10^-6 to 1 x 10^-4 M after 24 hrs using Hoechst 33342 staining by fluorescent microscopic analysis; type: functional, cell-based; procedure, shortened: as §5

SMILES | Activity (IMR-32 [6]) | Activity (SK-N-SH [7]) | Activity (HUVEC [8]) | Activity (NB39 [9]) | Activity (NHDF [10]) | other results
Cc1ccc2c(c1)C(=O)C(c1c(O)[nH]c3ccccc13)=N2 | – | – | – | – | – | Activity (NB39 [1]): inactive; Activity (HUVEC [2]): Non-toxic; Activity (IMR-32 [3]): inactive; Activity (NHDF [4]): Non-toxic; Activity (SK-N-SH [5]): inactive
O=C1Nc2ccccc2/C1=C1/Nc2ccccc2C1=O [INDIRUBIN] | – | – | – | – | – | Activity (NB39 [1]): inactive; Activity (HUVEC [2]): Non-toxic; Activity (IMR-32 [3]): inactive; Activity (NHDF [4]): Non-toxic; Activity (SK-N-SH [5]): inactive
CCc1ccc2c(c1)C(=O)/C(=C1/C(=O)Nc3ccccc31)N2 | – | – | – | – | – | Activity (NB39 [1]): inactive; Activity (HUVEC [2]): Non-toxic; Activity (IMR-32 [3]): inactive; Activity (NHDF [4]): Non-toxic; Activity (SK-N-SH [5]): inactive
O=Nc1c(-c2c(O)[nH]c3ccccc23)[nH]c2ccccc12 [INDIRUBIN-3-MONOXIME] | Active | Active | Non-toxic | Active | – | –
O=C1C(c2c(O)[nH]c3ccc(Br)cc23)=Nc2ccccc21 | inactive | inactive | Non-toxic | inactive | Non-toxic | –
COc1ccc2c(c1)/C(=C1/Nc3ccccc3/C1=N\O)C(=O)N2 | Active | Active | – | Active | – | –
COc1cccc2c1NC(=O)/C2=C1\Nc2ccccc2C1=O | – | – | – | – | – | Activity (NB39 [1]): inactive; Activity (HUVEC [2]): Non-toxic; Activity (IMR-32 [3]): inactive; Activity (NHDF [4]): Non-toxic; Activity (SK-N-SH [5]): inactive
COc1ccc2c(c1)N/C(=C1\C(=O)Nc3ccccc31)C2=O | Active | Active | – | Active | – | viability at 48 h [11]: 60%; viability at 48 h [12]: 82%
COc1cccc2c1NC(=O)/C2=C1\Nc2ccccc2\C1=N/O | Active | Active | – | Active | – | –
O=C1C(c2c(O)[nH]c3c(Br)cccc23)=Nc2ccccc21 | inactive | inactive | Non-toxic | inactive | Non-toxic | –
O=C1Nc2cc(Br)ccc2/C1=C1/Nc2ccccc2/C1=N\O | Active | Active | – | Active | – | –
COc1ccc2[nH]c(O)c(C3=Nc4ccccc4C3=O)c2c1 | Active | Active | Toxic | Active | Toxic | –
COc1ccc2c(c1)NC(=O)/C2=C1\Nc2ccccc2C1=O | – | – | – | – | – | Activity (NB39 [1]): inactive; Activity (HUVEC [2]): Non-toxic; Activity (IMR-32 [3]): inactive; Activity (NHDF [4]): Non-toxic; Activity (SK-N-SH [5]): inactive
COc1ccc2c(c1)C(=O)C(c1c(O)[nH]c3ccccc13)=N2 | Active | Active | Non-toxic | Active | Non-toxic | Activity (IMR-32 [13]): Active; viability at 100 µM [14]: 80%; viability at 100 µM (SK-N-SH [15]): 10%; viability at 100 µM [16]: 10%; Activity (IMR-32 [17]): Active; Activity (IMR-32 [18]): Active; Activity (IMR-32 [19]): Active; viability at 100 µM (IMR-32 [20]): 10%; viability at 100 µM [21]: 40%; Activity (IMR-32 [22]): Active
COc1ccc2c(c1)NC(=O)/C2=C1\Nc2ccccc2\C1=N/O | Active | Active | Non-toxic | Active | Non-toxic | –
O=C1C(c2c(O)[nH]c3ccccc23)=Nc2ccc(Br)cc21 | inactive | inactive | Non-toxic | inactive | Non-toxic | –
O=C1C(c2c(O)[nH]c3cc(Br)ccc23)=Nc2ccccc21 | inactive | inactive | Non-toxic | inactive | Non-toxic | –
COc1ccc2c(c1)C(=N\O)/C(=C1/C(=O)Nc3ccccc31)N2 | inactive | inactive | Non-toxic | inactive | Non-toxic | –
O=C1C(c2c(O)[nH]c3ccccc23)=Nc2cc(Br)ccc21 | inactive | inactive | Non-toxic | inactive | Non-toxic | –
